Laboratory results from the RNAGym collection of RNA variant scans (doi:10.1126/science.aae0568).
Fewer inactive variants are shown than the library holds.

B1: tRNA (parent)
chain: GUUCCGUUGGCGUAAUGGUAACGCGUCUCCCUCCUAAGGAGAAGACUGCGGGUUCGAGUCCCGUACGGAACG

Variants of: B1
Experiment: yeast fitness relative to wild type (ratio to wild type); higher = fitter; tRNA-Arg(CCU), competitive growth, 37 C, YPD
Procedure, shortened: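 Start and end populations of a pooled competition were compared by 100-nucleotide paired-end sequencing of gene amplicons. The Saccharomyces cerevisiae strains carried tRNA-Arg(CCU) gene variants at the native genomic locus, synthesised with a 3% per-site mutation rate at 69 sites, and competed in YPD at 37°C for 24 hours in six parallel replicates. Darwinian fitness relative to wild type was based on the change in genotype frequencies. Genotypes required ≥ 100 starting reads, and estimates < 0.5 were set to 0.5.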

| Variant | yeast fitness |
| --- | --- |
| G9A C34G C61U C66U | ≤ 0.5 |
| G9A G25A U35G | ≤ 0.5 |
| G9A C66G G68C | 0.571 |
| G9A U16C C29G U53A | ≤ 0.5 |
| G9A G10A C60U A69C | 0.618 |
| G9A G10C C11U U16G G41A | 0.597 |
| G9A C11G U13G G23C G25A C34U U59C C66U | ≤ 0.5 |
| G9A C49U G68C | 0.657 |
| G9A C49U G68A | 0.668 |
| G9A A65G A70G | 0.595 |
| G9A C31G C49G G51C | ≤ 0.5 |
| G9A C24U G38A G48C | ≤ 0.5 |
| G9A G41A A69C | 0.558 |
| G9A C24G A37G U59A G67A | ≤ 0.5 |
| G9A G12C G17A C22G C30U C34G U59G | ≤ 0.5 |
| G9A C22G U54C | 0.589 |
| G9A C29U C46U | 0.626 |
| G9A C24U C30G C34A C49G | ≤ 0.5 |
| G9A C46U G67C | 0.633 |
| G9A C11A | 0.604 |
| G9A C11G | 0.583 |
| G9A C11U | 0.928 |
| G9A G10A C31G G52A C60U | ≤ 0.5 |
| G9A C11G U32C A69C | ≤ 0.5 |

| Variant | yeast fitness |
| --- | --- |
| G9A C31U A43U | 0.697 |
| G9A G12A C30G U32C G50A | 0.554 |
| G9A C60U | 0.742 |
| G9A G12C C22U | 0.591 |
| G9A C11U C29A | 0.506 |
| G9A C31G G56C C66A | ≤ 0.5 |
| G9A C22A A65G | 0.617 |
| G9A U19C A69C | 0.834 |
| G9A C62A | 0.842 |
| G9A C27G A40G G68A | ≤ 0.5 |
| G9A C29G A45U C46G G48A G56C | ≤ 0.5 |
| G9A C30A A45C C49A | 0.651 |
| G9A G10C C11U U16G G41A A70G | ≤ 0.5 |
| G9A C11G U54C C55G G63C G67C | ≤ 0.5 |
| G9A G25C U26G C46G A70U | ≤ 0.5 |
| G9A C24G G41C C66G | ≤ 0.5 |
| G9A C11G G68A | ≤ 0.5 |
| G9A G39A | 0.999 |
| G9A C11G A36U | ≤ 0.5 |
| G9A C22A U47G C55A U64C G67A | ≤ 0.5 |
| G9A C34G | 0.588 |
| G9A C22U C61U A70C | ≤ 0.5 |
| G9A C30G U32C G41A A57U | ≤ 0.5 |
| G9A G12C U13A G25A C30G C66U | ≤ 0.5 |

| Variant | yeast fitness |
| --- | --- |
| G9A G12C U13A G25A C30G C66A | ≤ 0.5 |
| G9A G48A G63A A69U | 0.764 |
| G9A U13C | 0.893 |
| G9A C11G C24G U32G G52C | ≤ 0.5 |
| G9A G23A C29U A43G G68U | ≤ 0.5 |
| G9A C22U U28C G44A G51C G58C | ≤ 0.5 |
| G9A G50C A69U | 0.752 |
| G9A C30G A43C | ≤ 0.5 |
| G9A C24U G58C G67C | ≤ 0.5 |
| G9A U16C U28G U59A | ≤ 0.5 |
| G9A C31U A70C | 0.766 |
| G9A C22A U47G C55A | ≤ 0.5 |
| G9A G39A A45G G50A A69U | 0.548 |
| G9A C30G G58C | ≤ 0.5 |
| G9A C11U U47G C62G A69C | ≤ 0.5 |
| G9A C60G G67A | ≤ 0.5 |
| G9A C11G U32G A45G C49U U53A | 0.549 |
| G9A C27U G56A G67A | ≤ 0.5 |
| G9A C11G A40U G56A | ≤ 0.5 |
| G9A C29G C30G C46G | ≤ 0.5 |
| G9A G12A C29G A65U | ≤ 0.5 |
| G9A G51A A57G | ≤ 0.5 |
| G9A C34G C55U G63A | ≤ 0.5 |
| G9A C31U A40C | 1.04 |

| Variant | yeast fitness |
| --- | --- |
| G9A U19A A65C | 0.746 |
| G9A C24G A40C G68A | ≤ 0.5 |
| G9A G12U A14U C31G A69U | ≤ 0.5 |
| G9A C22G U35C A70G | ≤ 0.5 |
| G9A G67A | 0.883 |
| G9A G67C | 0.932 |
| G9A C11U A37G A45C | 0.603 |
| G9A G48A A70U | 1.25 |
| G9A C11U C55G | 0.601 |
| G9A C11G U13C C27A C29U | ≤ 0.5 |
| G9A C33U C49G | ≤ 0.5 |
| G9A C46U | 0.943 |
| G9A G18A C24U A57C | ≤ 0.5 |
| G9A U19C C49G | 0.634 |
| G9A C11A C30A A42C | 0.531 |
| G9A C29U C31U A42U | 0.615 |
| G9A C11G C22U A40G | ≤ 0.5 |
| G9A G25A C61A | ≤ 0.5 |
| G9A C31U C60G C61U G63A | ≤ 0.5 |
| G9A C22U U53G | 0.555 |
| G9A G10C C60U U64G | ≤ 0.5 |
| G9A C30G A70U | 0.57 |
| G9A C27U A45C | 0.904 |
| G9A G12C C31A C33G A45G C66U G68C | ≤ 0.5 |

| Variant | yeast fitness |
| --- | --- |
| G9A C11A A20G A42U G68C A70C | 0.554 |
| G9A C34U C46A C61A C62U | ≤ 0.5 |
| G9A G39C A43C A57C | ≤ 0.5 |
| G9A C27G A40G | 0.53 |
| G9A C27G A43G C66G | 0.717 |
| G9A C29U A43G G68U | 0.527 |
| G9A C31A G41C A69C | ≤ 0.5 |
| G9A C30A G38A A42C C61U | ≤ 0.5 |
| G9A C34U G44C A45C C66A | 0.578 |
| G9A C34U G44C A45C C66G | ≤ 0.5 |
| G9A U13A U32A | 0.839 |
| G9A G41C | 0.899 |
| G9A C11G C22U A40G A70G | ≤ 0.5 |
| G9A G10A C31G A65U | ≤ 0.5 |
| G9A G48A A69U | 1.07 |
| G9A G48A A69C | 0.87 |
| G9A G12A C27G | ≤ 0.5 |
| G9A U19A C49G U59C | ≤ 0.5 |
| G9A C11G U19C | 0.536 |
| G9A C30U G44A A65U | 0.578 |
| G9A C11A G50C C55A | ≤ 0.5 |
| G9A G18A G25C C30U | ≤ 0.5 |
| G9A U13A U19C C30U C61A | ≤ 0.5 |
| G9A C31A | 0.862 |

| Variant | yeast fitness |
| --- | --- |
| G9A C31U | 0.982 |
| G9A U13A C46U | 0.708 |
| G9A C24A C66A | ≤ 0.5 |
| G9A G23A C27A | ≤ 0.5 |
| G9A C11G U19C G56A C60G | 0.566 |
| G9A G12C C31A C33G A45G G67U | ≤ 0.5 |
| G9A G56U G58A | 0.563 |
| G9A G48A | 0.955 |
| G9A G48C | 0.985 |
| G9A C34U U59C A65C A69G | ≤ 0.5 |
| G9A U19C | 0.983 |
| G9A U19A | 1.04 |
| G9A C24U G25C C30G G50C G56A C66U | ≤ 0.5 |
| G9A C24U G38C G56C | ≤ 0.5 |
| G9A C55U A70U | 0.623 |
| G9A C55U A70G | 0.536 |
| G9A G10A A21G A57G C66U | ≤ 0.5 |
| G9A C22U C60G A65C | 0.648 |
| G9A G10A C31G | ≤ 0.5 |
| G9A C11G G50C C61G A70C | ≤ 0.5 |
| G9A C31A C46A A57G | ≤ 0.5 |
| G9A G12C C31A C33G A45G | 0.611 |
| G9A A57U C66U | 0.548 |
| G9A C31U C55U | 0.694 |

| Variant | yeast fitness |
| --- | --- |
| G9A G10C A20G G25C C33U | ≤ 0.5 |
| G9A C24G C34G C61U | ≤ 0.5 |
| G9A G58C | 0.895 |
| G9A C11U A36C | ≤ 0.5 |
| G9A C11G C55G | 0.562 |
| G9A G10A C46G | ≤ 0.5 |
| G9A G10C U19A | ≤ 0.5 |
| G9A C27G C31U C46G G51C | 0.594 |
| G9A U16A G23C C24A U28G C34U A37U | ≤ 0.5 |
| G9A G25C C30U | 0.679 |
| G9A G12U A14U C34A A65C | ≤ 0.5 |
| G9A C31G G56C | 0.753 |
| G9A C30A A57C A70U | ≤ 0.5 |
| G9A C29A C34A G67C | ≤ 0.5 |
| G9A C55G | 0.549 |
| G9A C55A | 0.707 |
| G9A C55U | 0.65 |
| G9A C33U G56A G67A | ≤ 0.5 |
| G9A C29A | 0.735 |
| G9A C29G | 0.555 |
| G9A G56A G67A | 0.632 |
| G9A C34G A65U | ≤ 0.5 |
| G9A A65G | 0.881 |
